The term IC50 denotes the concentration that gives 50% inhibition.

For test [1], the target named is T1, Fatty-acid amide hydrolase 1 (Mus musculus) (UniProt O08914).
T1 sequence (whole entry): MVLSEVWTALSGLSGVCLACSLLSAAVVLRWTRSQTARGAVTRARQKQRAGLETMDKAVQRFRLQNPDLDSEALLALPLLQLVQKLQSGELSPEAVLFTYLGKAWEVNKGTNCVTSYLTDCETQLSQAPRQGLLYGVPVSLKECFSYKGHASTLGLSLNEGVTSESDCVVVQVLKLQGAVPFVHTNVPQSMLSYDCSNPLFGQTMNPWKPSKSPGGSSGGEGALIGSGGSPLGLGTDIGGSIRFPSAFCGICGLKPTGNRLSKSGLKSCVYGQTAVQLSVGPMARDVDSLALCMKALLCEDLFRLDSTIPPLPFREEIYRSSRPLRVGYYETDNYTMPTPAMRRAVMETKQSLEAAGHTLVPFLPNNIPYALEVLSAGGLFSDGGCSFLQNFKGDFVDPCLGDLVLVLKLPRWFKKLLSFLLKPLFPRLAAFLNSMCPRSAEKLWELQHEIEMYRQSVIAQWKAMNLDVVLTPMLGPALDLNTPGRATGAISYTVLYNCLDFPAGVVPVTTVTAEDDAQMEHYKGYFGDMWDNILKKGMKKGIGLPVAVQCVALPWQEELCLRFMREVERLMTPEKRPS
The test can be described thus: Inhibition of FAAH in mouse brain at 0.01 to 100 uM treated for 30 mins by SDS-PAGE using rhodamine-tagged FP probe. The format is tissue-based. In a few lines:
(§1)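 Mouse brain membrane proteome preincubated with inhibitor across 0.01-100 μM for 30 min. A rhodamine-tagged fluorophosphonate probe (FP-Rh) was then added for 60 min. Samples were resolved by SDS-PAGE, and probe labeling of each hydrolase band was read by in-gel fluorescence scanning.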

For test [2], the target named is Monoacylglycerol lipase ABHD6 (Mus musculus) (UniProt Q8R2Y0). The test can be described thus: Inhibition of ABHD6 in mouse brain at 0.01 to 100 uM treated for 30 mins by SDS-PAGE using rhodamine-tagged FP probe. The class given is tissue-based. In short, it runs like this: as §1
The target of test [3] is T2, Diacylglycerol lipase-alpha (Mus musculus) (UniProt Q6WQJ1).
T2 sequence (whole entry): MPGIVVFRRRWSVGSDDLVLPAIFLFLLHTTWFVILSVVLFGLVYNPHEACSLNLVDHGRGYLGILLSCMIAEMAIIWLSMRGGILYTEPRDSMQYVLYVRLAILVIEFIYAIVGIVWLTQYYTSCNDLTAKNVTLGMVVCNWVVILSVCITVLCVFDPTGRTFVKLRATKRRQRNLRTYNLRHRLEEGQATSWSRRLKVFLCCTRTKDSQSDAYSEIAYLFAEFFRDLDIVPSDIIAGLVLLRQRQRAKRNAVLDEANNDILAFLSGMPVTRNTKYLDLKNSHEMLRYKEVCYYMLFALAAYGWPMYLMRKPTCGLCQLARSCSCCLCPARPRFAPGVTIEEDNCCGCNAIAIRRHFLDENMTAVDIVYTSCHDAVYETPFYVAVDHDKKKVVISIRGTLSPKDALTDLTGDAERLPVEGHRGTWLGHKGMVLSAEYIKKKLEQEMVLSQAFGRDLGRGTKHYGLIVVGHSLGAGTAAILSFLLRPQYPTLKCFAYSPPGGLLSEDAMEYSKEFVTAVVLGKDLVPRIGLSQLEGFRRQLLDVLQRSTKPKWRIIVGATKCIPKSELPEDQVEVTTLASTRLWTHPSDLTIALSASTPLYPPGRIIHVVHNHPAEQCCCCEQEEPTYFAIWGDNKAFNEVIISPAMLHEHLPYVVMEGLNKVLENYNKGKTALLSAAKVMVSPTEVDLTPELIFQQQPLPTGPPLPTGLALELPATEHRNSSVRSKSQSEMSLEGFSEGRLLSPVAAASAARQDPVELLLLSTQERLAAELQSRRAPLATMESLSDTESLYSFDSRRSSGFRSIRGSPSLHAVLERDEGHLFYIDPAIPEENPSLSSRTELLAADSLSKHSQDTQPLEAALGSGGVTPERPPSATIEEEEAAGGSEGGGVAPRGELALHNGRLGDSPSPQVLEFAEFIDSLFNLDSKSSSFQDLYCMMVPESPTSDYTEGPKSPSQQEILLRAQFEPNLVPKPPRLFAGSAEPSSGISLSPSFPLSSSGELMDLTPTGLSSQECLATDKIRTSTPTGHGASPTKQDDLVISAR
The test can be described thus: Inhibition of DAGLalpha in mouse brain assessed as >15 average spectral count at 50 uM treated for 30 mins by ABPP-MudPIT assay. The class given is tissue-based.

Test [4] addresses T3, Diacylglycerol lipase-beta (Mus musculus) (UniProt Q91WC9).
T3 sequence (whole entry): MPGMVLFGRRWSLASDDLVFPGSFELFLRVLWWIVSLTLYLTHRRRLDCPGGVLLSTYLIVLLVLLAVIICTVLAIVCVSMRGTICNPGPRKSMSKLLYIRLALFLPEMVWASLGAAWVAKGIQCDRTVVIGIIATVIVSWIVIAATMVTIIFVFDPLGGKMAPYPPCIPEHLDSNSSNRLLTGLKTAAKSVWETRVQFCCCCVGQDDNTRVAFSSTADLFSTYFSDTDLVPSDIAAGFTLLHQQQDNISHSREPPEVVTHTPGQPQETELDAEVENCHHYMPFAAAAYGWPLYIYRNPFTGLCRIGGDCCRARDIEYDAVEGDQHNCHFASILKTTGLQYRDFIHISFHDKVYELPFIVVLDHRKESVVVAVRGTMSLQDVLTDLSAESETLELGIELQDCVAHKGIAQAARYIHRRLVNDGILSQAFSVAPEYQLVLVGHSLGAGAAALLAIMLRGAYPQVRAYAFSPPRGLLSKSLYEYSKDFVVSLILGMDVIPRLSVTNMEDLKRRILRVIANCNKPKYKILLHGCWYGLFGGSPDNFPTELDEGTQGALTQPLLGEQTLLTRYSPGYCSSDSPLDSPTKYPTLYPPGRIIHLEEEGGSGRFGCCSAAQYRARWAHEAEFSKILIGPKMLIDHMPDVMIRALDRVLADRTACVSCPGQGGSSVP
The test can be described thus: Inhibition of DAGLbeta in mouse brain assessed as >15 average spectral count at 50 uM treated for 30 mins by ABPP-MudPIT assay. The class given is tissue-based.

In test [5] the target is Phosphatidylserine lipase ABHD16A (Homo sapiens, UniProt O95870). The test is described as follows: Inhibition of recombinant BAT5 transfected in HEK293T cells by SDS-PAGE using rhodamine-tagged FP probe. The format is cell-based, HEK-293T. In short, it runs like this: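 HEK293T cells were transfected with cDNA for the target hydrolase. The transfected proteome was treated with inhibitor across 0.01-100 μM, then labeled with rhodamine-tagged fluorophosphonate probe (FP-Rh). Loss of probe labeling was read to give IC50. Values are means ± standard errors of three independent experiments.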

In test [6] the target is Diacylglycerol lipase-beta (Homo sapiens) (UniProt Q8NCG7). The test can be described thus: Inhibition of recombinant DAGLbeta overexpressed in african green monkey COS7 cells assessed as accumulation of 2-arachidonoylglycerol […]. The class given is cell-based. The following applies: COS-7. Background: In western blotting, separated proteins are transferred to a membrane and probed.

Test [7] addresses Diacylglycerol lipase-alpha (Homo sapiens) (UniProt Q9Y4D2). The test can be described thus: Inhibition of recombinant DAGLalpha overexpressed in african green monkey COS7 cells assessed as accumulation of 2-arachidonoylglycerol […]. The class given is cell-based. The following applies: COS-7.

Activity calls are given as the source filed them. The rule behind the calls is not given here.

Sequence of Phosphatidylserine lipase ABHD16A (O95870 whole entry): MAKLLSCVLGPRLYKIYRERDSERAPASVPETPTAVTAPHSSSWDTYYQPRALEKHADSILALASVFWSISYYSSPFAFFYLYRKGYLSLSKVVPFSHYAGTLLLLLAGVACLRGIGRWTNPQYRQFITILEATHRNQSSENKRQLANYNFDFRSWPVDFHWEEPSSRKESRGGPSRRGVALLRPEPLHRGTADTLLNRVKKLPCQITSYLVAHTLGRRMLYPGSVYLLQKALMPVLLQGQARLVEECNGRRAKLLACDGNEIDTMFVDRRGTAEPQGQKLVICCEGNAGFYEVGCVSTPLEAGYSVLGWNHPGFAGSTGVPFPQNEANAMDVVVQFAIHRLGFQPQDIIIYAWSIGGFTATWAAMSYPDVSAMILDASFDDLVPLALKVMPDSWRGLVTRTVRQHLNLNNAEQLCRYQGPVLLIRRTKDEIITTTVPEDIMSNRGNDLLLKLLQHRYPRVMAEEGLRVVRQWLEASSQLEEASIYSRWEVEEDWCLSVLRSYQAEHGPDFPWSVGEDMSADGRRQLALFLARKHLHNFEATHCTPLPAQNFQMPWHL
Sequence of Diacylglycerol lipase-alpha (Homo sapiens) (Q9Y4D2 whole entry): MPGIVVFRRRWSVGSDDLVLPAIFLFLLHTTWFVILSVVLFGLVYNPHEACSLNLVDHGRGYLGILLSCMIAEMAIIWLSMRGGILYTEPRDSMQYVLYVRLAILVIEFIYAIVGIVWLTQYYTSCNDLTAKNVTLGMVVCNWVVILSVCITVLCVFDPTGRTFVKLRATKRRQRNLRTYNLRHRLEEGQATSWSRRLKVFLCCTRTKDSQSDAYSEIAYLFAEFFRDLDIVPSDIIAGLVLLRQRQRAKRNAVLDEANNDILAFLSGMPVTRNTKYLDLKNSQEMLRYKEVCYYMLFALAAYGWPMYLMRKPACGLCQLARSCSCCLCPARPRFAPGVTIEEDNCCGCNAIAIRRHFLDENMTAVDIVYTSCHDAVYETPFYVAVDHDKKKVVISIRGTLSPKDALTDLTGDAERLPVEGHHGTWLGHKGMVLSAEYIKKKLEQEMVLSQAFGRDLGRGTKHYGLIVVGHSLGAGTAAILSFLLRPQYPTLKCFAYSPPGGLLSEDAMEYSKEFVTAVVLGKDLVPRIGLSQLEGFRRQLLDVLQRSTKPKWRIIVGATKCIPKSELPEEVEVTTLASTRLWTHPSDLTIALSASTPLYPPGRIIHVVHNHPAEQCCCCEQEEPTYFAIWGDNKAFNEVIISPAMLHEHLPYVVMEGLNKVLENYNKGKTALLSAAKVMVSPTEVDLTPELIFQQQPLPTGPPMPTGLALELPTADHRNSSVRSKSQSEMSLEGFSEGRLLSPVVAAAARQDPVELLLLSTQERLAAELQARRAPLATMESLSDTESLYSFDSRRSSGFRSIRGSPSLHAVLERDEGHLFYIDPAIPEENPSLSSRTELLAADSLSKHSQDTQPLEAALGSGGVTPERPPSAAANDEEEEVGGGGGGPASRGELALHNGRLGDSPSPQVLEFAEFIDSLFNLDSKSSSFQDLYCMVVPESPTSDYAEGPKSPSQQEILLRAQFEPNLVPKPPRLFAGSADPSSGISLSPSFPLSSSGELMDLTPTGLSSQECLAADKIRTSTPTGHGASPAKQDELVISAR
Sequence of Diacylglycerol lipase-beta (Homo sapiens) (Q8NCG7 whole entry): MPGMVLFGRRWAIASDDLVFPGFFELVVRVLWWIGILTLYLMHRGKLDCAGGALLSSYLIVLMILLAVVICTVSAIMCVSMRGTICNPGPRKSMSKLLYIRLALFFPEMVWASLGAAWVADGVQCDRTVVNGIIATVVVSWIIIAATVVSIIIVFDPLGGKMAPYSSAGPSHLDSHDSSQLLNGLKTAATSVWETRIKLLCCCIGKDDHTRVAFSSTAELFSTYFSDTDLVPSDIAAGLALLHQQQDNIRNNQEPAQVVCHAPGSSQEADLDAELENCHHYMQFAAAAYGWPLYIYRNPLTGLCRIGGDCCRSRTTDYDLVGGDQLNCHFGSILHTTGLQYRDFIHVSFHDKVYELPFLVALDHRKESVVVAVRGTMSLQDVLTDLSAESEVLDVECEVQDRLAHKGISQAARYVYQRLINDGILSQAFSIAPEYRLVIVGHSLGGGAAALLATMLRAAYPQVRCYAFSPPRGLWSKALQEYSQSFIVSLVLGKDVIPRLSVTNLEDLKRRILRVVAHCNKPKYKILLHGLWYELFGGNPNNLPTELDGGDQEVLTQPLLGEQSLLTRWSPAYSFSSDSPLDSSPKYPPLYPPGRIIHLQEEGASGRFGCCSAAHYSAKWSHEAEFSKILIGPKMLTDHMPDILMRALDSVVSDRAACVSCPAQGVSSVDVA
Sequence of Monoacylglycerol lipase ABHD6 (Mus musculus) (Q8R2Y0 whole entry): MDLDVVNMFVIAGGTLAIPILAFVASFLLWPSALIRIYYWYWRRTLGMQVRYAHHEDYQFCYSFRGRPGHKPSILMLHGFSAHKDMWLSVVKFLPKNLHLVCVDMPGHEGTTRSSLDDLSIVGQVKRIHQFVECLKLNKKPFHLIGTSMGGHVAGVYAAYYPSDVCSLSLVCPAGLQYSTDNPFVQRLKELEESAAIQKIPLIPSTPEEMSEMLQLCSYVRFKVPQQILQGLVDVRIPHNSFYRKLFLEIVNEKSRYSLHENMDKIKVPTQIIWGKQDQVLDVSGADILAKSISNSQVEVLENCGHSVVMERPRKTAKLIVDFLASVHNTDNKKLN

`CCCCCCCCCCC[C@@H](C[C@@H]1OC(=O)[C@H]1CCCCCC)OC(=O)[C@H](CC(C)C)NC=O` [ORLISTAT]: the result in test [1], in test [2], in test [6] and in test [7] was Active. Further, the outcome in test [3] and in test [4] was inactive. For the same compound, the IC50 in test [5] was determined as 0.03 µM.

Consider `O=C(NCCCCCCNC(=O)ON=C1CCCCC1)ON=C1CCCCC1`, for which the result in test [1], in test [2], in test [6] and in test [7] was Active. Moreover, the outcome in test [3] and in test [4] was inactive. For the same compound, the 50% inhibitory concentration (IC50) in test [5] was 23 µM.

These data come from ChEMBL document CHEMBL1151781, “Selectivity of inhibitors of endocannabinoid biosynthesis evaluated by activity-based protein profiling” (Bioorg Med Chem Lett, 2008).
